≈ marks a conversion by molar mass, not a printed value. Calls of active or inactive are those of the source. The rule behind the calls is not given here.
Legend:
Pseudomonas aeruginosa [1] = experiment: Antimicrobial activity against Pseudomonas aeruginosa MTCC 741 at 1 mg/disc after 24 hrs by disc diffusion assay; assay type: functional
In short: (§1)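 Disc diffusion on Mueller Hinton agar. Inoculum was grown in MHB for 24 h at 37 °C, swabbed onto the plates and dried for 10 min. Discs with 1 mg compound were left 30 min at room temperature for diffusion, then incubated at 37 °C for 24 h. Inhibition zone was read in mm; run twice. Solvent was the negative control, streptomycin the positive control.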

Candida albicans [2] = experiment: Antimicrobial activity against Candida albicans MTCC 227 at 1 mg/disc after 24 hrs by disc diffusion assay; assay type: functional
Malassezia pachydermatis [3] = experiment: Antimicrobial activity against Malassezia pachydermatis at 1 mg/disc after 24 hrs by disc diffusion assay; assay type: functional
Bacillus subtilis [4] = experiment: Antimicrobial activity against Bacillus subtilis MTCC 441 after 24 hrs by two fold dilution method; assay type: functional; details: MTCC 441, 24 h
In short: (§2)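 Broth two-fold serial dilution in 96-well plates from 1000 to 7.81 µg/mL, compound in DMSO (2%). Inoculum was grown in MHB for 24 h at 37 °C; plates were incubated 24 h at 37 °C. 5 µL of broth was spotted onto MHA; MIC was the lowest concentration with no visible growth on agar. Streptomycin was the positive control.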

Micrococcus luteus [5] = experiment: Antimicrobial activity against Micrococcus luteus MTCC 106 after 24 hrs by two fold dilution method; assay type: functional; details: MTCC 106, 24 h; in short: as §2
Klebsiella aerogenes [6] = experiment: Antimicrobial activity against Enterobacter aerogenes MTCC 111 after 24 hrs by two fold dilution method; assay type: functional; details: MTCC 111, 24 h; in short: as §2
Staphylococcus aureus [7] = experiment: Antimicrobial activity against Staphylococcus aureus MTCC 96 after 24 hrs by two fold dilution method; assay type: functional; details: MTCC 96, 24 h; in short: as §2
Salmonella typhimurium [8] = experiment: Antimicrobial activity against Salmonella typhimurium MTCC 1251 after 24 hrs by two fold dilution method; assay type: functional, Salmonella enterica subsp. enterica serovar Typhimurium; details: Salmonella enterica, MTCC 1251, 24 h; in short: as §2
Klebsiella pneumoniae [9] = experiment: Antimicrobial activity against Klebsiella pneumoniae MTCC 109 after 24 hrs by two fold dilution method; assay type: functional; details: MTCC 109, 24 h; in short: as §2
Proteus vulgaris [10] = experiment: Antimicrobial activity against Proteus vulgaris MTCC 1771 after 24 hrs by two fold dilution method; assay type: functional; details: MTCC 1771, 24 h; in short: as §2
Staphylococcus aureus [11] = experiment: Antimicrobial activity against methicillin-resistant Staphylococcus aureus MTCC 96 after 24 hrs by two fold dilution method; assay type: functional; details: MTCC 96, 24 h; in short: as §2
[12] = tested on: Salmonella enterica subsp. enterica serovar Paratyphi B; experiment: Antimicrobial activity against Salmonella paratyphi B after 24 hrs by two fold dilution method; assay type: functional; in short: as §2
Shigella flexneri [13] = experiment: Antimicrobial activity against Shigella flexneri MTCC 1457 after 24 hrs by two fold dilution method; assay type: functional; details: MTCC 1457, 24 h; in short: as §2
Pseudomonas aeruginosa [14] = experiment: Antimicrobial activity against Pseudomonas aeruginosa MTCC 741 after 24 hrs by two fold dilution method; assay type: functional; details: MTCC 741, 24 h; in short: as §2
Candida albicans [15] = experiment: Antimicrobial activity against Candida albicans MTCC 227 after 48 to 72 hrs by two fold dilution method; assay type: functional
In short: (§3)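 Yeast was grown in Sabouraud dextrose broth at 28 °C for 48 h and tested per CLSI reference methods. Two-fold serial dilutions from 1000 to 7.81 µg/mL, compound in DMSO (2%), in 96-well plates, incubated 48–72 h at 28 °C. MIC was the lowest concentration with no visible fungal growth. Ketoconazole was the positive control.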

Malassezia pachydermatis [16] = experiment: Antimicrobial activity against Malassezia pachydermatis after 48 to 72 hrs by two fold dilution method; assay type: functional; in short: as §3
Bacillus subtilis [17] = experiment: Bactericidal activity against Bacillus subtilis MTCC 441 after 24 hrs by two fold dilution method; assay type: functional; details: MTCC 441, 24 h
In short: (§4)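 Tubes held 5 mL MHB with two-fold dilutions from 1000 to 7.81 µg/mL and were inoculated with 5 × 10^5 to 1 × 10^6 cells in 0.1 mL MHB, incubated without shaking. Turbidity was checked at 20 h, tubes vortexed and re-incubated 4 h.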

Micrococcus luteus [18] = experiment: Bactericidal activity against Micrococcus luteus MTCC 106 after 24 hrs by two fold dilution method; assay type: functional; details: MTCC 106, 24 h; in short: as §4
Klebsiella aerogenes [19] = experiment: Bactericidal activity against Enterobacter aerogenes MTCC 111 after 24 hrs by two fold dilution method; assay type: functional; details: MTCC 111, 24 h; in short: as §4
Staphylococcus aureus [20] = experiment: Bactericidal activity against Staphylococcus aureus MTCC 96 after 24 hrs by two fold dilution method; assay type: functional; details: MTCC 96, 24 h; in short: as §4
Salmonella typhimurium [21] = experiment: Bactericidal activity against Salmonella typhimurium MTCC 1251 after 24 hrs by two fold dilution method; assay type: functional, Salmonella enterica subsp. enterica serovar Typhimurium; details: Salmonella enterica, MTCC 1251, 24 h; in short: as §4
Klebsiella pneumoniae [22] = experiment: Bactericidal activity against Klebsiella pneumoniae MTCC 109 after 24 hrs by two fold dilution method; assay type: functional; details: MTCC 109, 24 h; in short: as §4
Proteus vulgaris [23] = experiment: Bactericidal activity against Proteus vulgaris MTCC 1771 after 24 hrs by two fold dilution method; assay type: functional; details: MTCC 1771, 24 h; in short: as §4
Staphylococcus aureus [24] = experiment: Bactericidal activity against methicillin-resistant Staphylococcus aureus MTCC 96 after 24 hrs by two fold dilution method; assay type: functional; details: MTCC 96, 24 h; in short: as §4
[25] = tested on: Salmonella enterica subsp. enterica serovar Paratyphi B; experiment: Bactericidal activity against Salmonella paratyphi B after 24 hrs by two fold dilution method; assay type: functional; in short: as §4
Shigella flexneri [26] = experiment: Bactericidal activity against Shigella flexneri MTCC 1457 after 24 hrs by two fold dilution method; assay type: functional; details: MTCC 1457, 24 h; in short: as §4
Pseudomonas aeruginosa [27] = experiment: Bactericidal activity against Pseudomonas aeruginosa MTCC 741 after 24 hrs by two fold dilution method; assay type: functional; details: MTCC 741, 24 h; in short: as §4
Candida albicans [28] = experiment: Fungicidal activity against Candida albicans MTCC 227 after 48 to 72 hrs by two fold dilution method; assay type: functional
Malassezia pachydermatis [29] = experiment: Fungicidal activity against Malassezia pachydermatis after 48 to 72 hrs by two fold dilution method; assay type: functional
Bacillus subtilis [30] = experiment: Antimicrobial activity against Bacillus subtilis MTCC 441 at 1 mg/disc after 24 hrs by disc diffusion assay; assay type: functional; in short: as §1
Micrococcus luteus [31] = experiment: Antimicrobial activity against Micrococcus luteus MTCC 106 at 1 mg/disc after 24 hrs by disc diffusion assay; assay type: functional; in short: as §1
Klebsiella aerogenes [32] = experiment: Antimicrobial activity against Enterobacter aerogenes MTCC 111 at 1 mg/disc after 24 hrs by disc diffusion assay; assay type: functional; in short: as §1
Staphylococcus aureus [33] = experiment: Antimicrobial activity against Staphylococcus aureus MTCC 96 at 1 mg/disc after 24 hrs by disc diffusion assay; assay type: functional; in short: as §1
Salmonella typhimurium [34] = experiment: Antimicrobial activity against Salmonella typhimurium MTCC 1251 at 1 mg/disc after 24 hrs by disc diffusion assay; assay type: functional, Salmonella enterica subsp. enterica serovar Typhimurium; in short: as §1
Klebsiella pneumoniae [35] = experiment: Antimicrobial activity against Klebsiella pneumoniae MTCC 109 at 1 mg/disc after 24 hrs by disc diffusion assay; assay type: functional; in short: as §1
Proteus vulgaris [36] = experiment: Antimicrobial activity against Proteus vulgaris MTCC 1771 at 1 mg/disc after 24 hrs by disc diffusion assay; assay type: functional; in short: as §1
Staphylococcus aureus [37] = experiment: Antimicrobial activity against […] Staphylococcus aureus MTCC 96 at 1 mg/disc after 24 hrs by disc diffusion assay; assay type: functional; in short: as §1
[38] = tested on: Salmonella enterica subsp. enterica serovar Paratyphi B; experiment: Antimicrobial activity against Salmonella paratyphi B at 1 mg/disc after 24 hrs by disc diffusion assay; assay type: functional; in short: as §1
Shigella flexneri [39] = experiment: Antimicrobial activity against Shigella flexneri MTCC 1457 at 1 mg/disc after 24 hrs by disc diffusion assay; assay type: functional; in short: as §1

SMILES: CC(C)C[C@H](C)N[C@H](C)[C@@H](O)c1ccccc1.Cl
- inhibition zone (IZ) (Pseudomonas aeruginosa [1]): 11 mm
- inhibition zone (IZ) (Candida albicans [2]): 13 mm
- inhibition zone (IZ) (Malassezia pachydermatis [3]): 12 mm
- MIC (Bacillus subtilis [4]): 250 µg/mL
- MIC (Micrococcus luteus [5]): 250 µg/mL
- MIC (Klebsiella aerogenes [6]): 250 µg/mL
- MIC (Staphylococcus aureus [7]): 250 µg/mL
- MIC (Salmonella typhimurium [8]): 500 µg/mL
- MIC (Klebsiella pneumoniae [9]): 250 µg/mL
- MIC (Proteus vulgaris [10]): 125 µg/mL
- MIC (Staphylococcus aureus [11]): 125 µg/mL
- MIC [12]: 250 µg/mL
- MIC (Shigella flexneri [13]): 250 µg/mL
- MIC (Pseudomonas aeruginosa [14]): 250 µg/mL
- MIC (Candida albicans [15]): 250 µg/mL
- MIC (Malassezia pachydermatis [16]): 250 µg/mL
- MBC (Bacillus subtilis [17]): 250 µg/mL
- MBC (Micrococcus luteus [18]): 500 µg/mL
- MBC (Klebsiella aerogenes [19]): 250 µg/mL
- MBC (Staphylococcus aureus [20]): 250 µg/mL
- MBC (Salmonella typhimurium [21]): 500 µg/mL
- MBC (Klebsiella pneumoniae [22]): 250 µg/mL
- MBC (Proteus vulgaris [23]): 125 µg/mL
- MBC (Staphylococcus aureus [24]): 250 µg/mL
- MBC [25]: 500 µg/mL
- MBC (Shigella flexneri [26]): 500 µg/mL
- MBC (Pseudomonas aeruginosa [27]): 500 µg/mL
- MFC (Candida albicans [28]): 250 µg/mL
- MFC (Malassezia pachydermatis [29]): 250 µg/mL
- inhibition zone (IZ) (Bacillus subtilis [30]): 12 mm
- inhibition zone (IZ) (Micrococcus luteus [31]): 13 mm
- inhibition zone (IZ) (Klebsiella aerogenes [32]): 12 mm
- inhibition zone (IZ) (Staphylococcus aureus [33]): 13 mm
- inhibition zone (IZ) (Salmonella typhimurium [34]): 10 mm
- inhibition zone (IZ) (Klebsiella pneumoniae [35]): 13 mm
- inhibition zone (IZ) (Proteus vulgaris [36]): 14 mm
- inhibition zone (IZ) (Staphylococcus aureus [37]): 15 mm
- inhibition zone (IZ) [38]: 10 mm
- inhibition zone (IZ) (Shigella flexneri [39]): 10 mm

SMILES: CC[C@@H](C)N[C@@H](C)[C@H](O)c1ccccc1.Cl (mixture of isomers)
- inhibition zone (IZ) (Pseudomonas aeruginosa [1]): inactive
- inhibition zone (IZ) (Candida albicans [2]): inactive
- inhibition zone (IZ) (Malassezia pachydermatis [3]): inactive
- inhibition zone (IZ) (Bacillus subtilis [30]): inactive
- inhibition zone (IZ) (Micrococcus luteus [31]): inactive
- inhibition zone (IZ) (Klebsiella aerogenes [32]): inactive
- inhibition zone (IZ) (Staphylococcus aureus [33]): 10 mm
- inhibition zone (IZ) (Salmonella typhimurium [34]): 10 mm
- inhibition zone (IZ) (Klebsiella pneumoniae [35]): inactive
- inhibition zone (IZ) (Proteus vulgaris [36]): inactive
- inhibition zone (IZ) (Staphylococcus aureus [37]): inactive
- inhibition zone (IZ) [38]: 10 mm
- inhibition zone (IZ) (Shigella flexneri [39]): inactive

SMILES: CN[C@@H]1[C@H](O[C@H]2[C@H](O[C@H]3[C@H](O)[C@@H](O)[C@H](N=C(N)N)[C@@H](O)[C@@H]3N=C(N)N)O[C@@H](C)[C@]2(O)C=O)O[C@@H](CO)[C@H](O)[C@H]1O [STREPTOMYCIN]
- inhibition zone (IZ) (Pseudomonas aeruginosa [1]): 30 mm
- MIC (Bacillus subtilis [4]): 6.25 µg/mL (≈ 10.7 µM)
- MIC (Micrococcus luteus [5]): 6.25 µg/mL (≈ 10.7 µM)
- MIC (Klebsiella aerogenes [6]): 25 µg/mL (≈ 43 µM)
- MIC (Staphylococcus aureus [7]): 6.25 µg/mL (≈ 10.7 µM)
- MIC (Salmonella typhimurium [8]): 30 µg/mL (≈ 51.6 µM)
- MIC (Klebsiella pneumoniae [9]): 6.25 µg/mL (≈ 10.7 µM)
- MIC (Proteus vulgaris [10]): 25 µg/mL (≈ 43 µM)
- MIC (Staphylococcus aureus [11]): 6.25 µg/mL (≈ 10.7 µM)
- MIC [12]: 62.5 µg/mL (≈ 107 µM)
- MIC (Shigella flexneri [13]): 6.25 µg/mL (≈ 10.7 µM)
- MIC (Pseudomonas aeruginosa [14]): 25 µg/mL (≈ 43 µM)
- inhibition zone (IZ) (Bacillus subtilis [30]): 30 mm
- inhibition zone (IZ) (Micrococcus luteus [31]): 26 mm
- inhibition zone (IZ) (Klebsiella aerogenes [32]): 22 mm
- inhibition zone (IZ) (Staphylococcus aureus [33]): 14 mm
- inhibition zone (IZ) (Salmonella typhimurium [34]): 18 mm
- inhibition zone (IZ) (Klebsiella pneumoniae [35]): 20 mm
- inhibition zone (IZ) (Proteus vulgaris [36]): 30 mm
- inhibition zone (IZ) (Staphylococcus aureus [37]): 30 mm
- inhibition zone (IZ) [38]: 30 mm
- inhibition zone (IZ) (Shigella flexneri [39]): 30 mm

SMILES: CC(=O)N1CCN(c2ccc(OCC3COC(Cn4ccnc4)(c4ccc(Cl)cc4Cl)O3)cc2)CC1 (stereo not drawn) [KETOCONAZOLE]
- inhibition zone (IZ) (Candida albicans [2]): 28 mm
- inhibition zone (IZ) (Malassezia pachydermatis [3]): 26 mm
- MIC (Candida albicans [15]): 25 µg/mL (≈ 47 µM)
- MIC (Malassezia pachydermatis [16]): 25 µg/mL (≈ 47 µM)

— ChEMBL document CHEMBL3352188, “Synthesis, antimicrobial and molecular docking studies of enantiomerically pure N-alkylated β-amino alcohols from phenylpropanolamines” (2014)
